Assay results published in the RNAGym collection of RNA variant scans (doi:10.1126/science.aae0568).
Variants at the floor of the assay were thinned out.

B1: tRNA (parent)
chain: GUUCCGUUGGCGUAAUGGUAACGCGUCUCCCUCCUAAGGAGAAGACUGCGGGUUCGAGUCCCGUACGGAACG

Variants of: B1
Assay: yeast fitness relative to wild type (ratio to wild type); higher = fitter; tRNA-Arg(CCU), competitive growth, 37 C, YPD
Outline: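 Variants of the tRNA-Arg(CCU) gene were chemically synthesised with a 3% per-site mutation rate across 69 sites and placed at the native genomic locus in Saccharomyces cerevisiae. Six parallel replicates of the pooled strains were competed in YPD at 37°C for 24 hours, and gene amplicons from the start and end populations were read by 100-nucleotide paired-end sequencing. Darwinian fitness relative to wild type was derived from changes in genotype frequencies. Genotypes required ≥ 100 starting reads, and estimates < 0.5 were set to 0.5.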

Variant | yeast fitness
G12A A40G C46A | 0.752
G12A U13C C49G U59A | ≤ 0.5
G12C A14C U26C A40G C66U A69U | 0.598
G12A U13G C61U G67C | 0.678
C11U U26G G67C | ≤ 0.5
C11U U26A A43U A65C A70G | ≤ 0.5
G12A C31U G52A G56C | 0.569
G12C A21U C34U A69C | ≤ 0.5
G12A A65U | 0.861
G12A A65G | 0.98
G12A C33A | 0.644
C11U U59A C60U | 0.543
G12A A36U | 0.612
G12C A15U C24A C61U | ≤ 0.5
G12A U32C A40G | ≤ 0.5
G12A G23A U28G G56C A65U | 0.762
G12A A20U G23C U32C A69G | ≤ 0.5
G12A A45U | 1.03
G12A A45G | 0.953
G12A C24A A36U A37G C61U G67U | ≤ 0.5
C11U U28C C29G A57G | ≤ 0.5
C11U U32G U53A C55U C61U | ≤ 0.5
G12C A14G G25A G41C G67A | ≤ 0.5
G12A G48A A57G G68C | 0.569

Variant | yeast fitness
G12A A45G C62U | 0.531
C11U U59A A69C | 0.537
C11U U28A | 0.682
G12A C33U A36C C55G | ≤ 0.5
C11U U35C G44A | 0.727
G12A C24A C34A C49A G63U G67A | ≤ 0.5
G12C A20U G25A A36G C46A U54A A70U | ≤ 0.5
G12A G25C C60U A69C | ≤ 0.5
G12A A40C C66U | 0.532
G12A A20C C24G U54A C60G C66U | ≤ 0.5
C11U U53C | 0.652
G12A A20G U26C C31G C33U A42U G67C | ≤ 0.5
G12A C30U C46G | ≤ 0.5
C11U U26C U47A G50A A70C | ≤ 0.5
G12A C30G A40C | ≤ 0.5
G12C A20U C30U C55U C66U | 0.551
C11U U54C G56A | ≤ 0.5
G12A C22G C27A | 0.663
G12C A20U C33U | 0.555
G12A C34G | 0.644
G12A A14G C24G C31U C55A | ≤ 0.5
G12A C29U G56C | ≤ 0.5
G12A G48C U54A | 0.59
G12A C31U C61G | 0.543

Variant | yeast fitness
G12A C49U C66A | ≤ 0.5
G12A C27U C30G C55U A57C | 0.547
G12A U26C C27U C33A A45C C62G A69U | 0.553
G12A A37U | 0.653
G12A G56A | 0.975
G12A G44C C46G | 0.61
G12A U28C | 1.06
G12A U28G | 0.607
G12C A20U C22G G50A | ≤ 0.5
G12A A20U A42C | 0.692
G12A A40C A65C | 0.655
G12A U59C | 0.993
C11U U28C G44C A69C A70C | ≤ 0.5
G12C A15C U19A C34U C49A A65U | ≤ 0.5
G12C A14C C60G | 0.618
G12A A15U C24G G63C | ≤ 0.5
G12A U13A A42C A70U | ≤ 0.5
G12A U16G G48A G68A | 0.705
G12C A20C U32A C33G | 0.536
G12A U13C U26C G51A | ≤ 0.5
G12C A36C A37U | ≤ 0.5
G12A U19G U35C A40U | 0.521
G12A C29G A65U | 0.58
G12A U28A U54C | ≤ 0.5

Variant | yeast fitness
G12A C24U A65U G68A | ≤ 0.5
G12A U26A C31G | 0.541
G12A A57C | 0.618
G12A A21G G39A A45G G50A A69U | ≤ 0.5
G12C A14C A20U A21U C33A G48A C62U | ≤ 0.5
G12A A15G G25C C30G G67C | ≤ 0.5
G12A C30U U47A G67C | ≤ 0.5
G12A G48A | 0.819
G12A C24G U26G G39C C49G A65G | ≤ 0.5
G12C A20U C30U C49U C55U C66U | 0.559
G12A C29G C66U | 0.574
C11U U26A A36U A65U | ≤ 0.5
G12A C22G C24A G38A | ≤ 0.5
G12A A15G A70U | 0.682
G12A A20G U28A C55A G56A | 0.537
G12A C24G A40C A43C C46U C62A | ≤ 0.5
G12A C33U A36C G51C A57U | ≤ 0.5
G12A G52C | 0.668
G12A U13C C27G C31U C34A | ≤ 0.5
G12A A21C C31U | ≤ 0.5
G12C A15U G25A | 0.696
G12A C61U | 0.924
G12A C61A | 0.659
G12A C61G C62A A70G | ≤ 0.5

Variant | yeast fitness
G12A C34U A37U G41A G50C | 0.561
G12A C27G A43U | 0.53
G12A U13G U19C A21G G52A U59G | ≤ 0.5
G12A A14G C30G A70U | 0.616
G12A C34U A37U G41A C55U A69C | ≤ 0.5
G12C A20C C31G U64A | ≤ 0.5
G12A C29G | 0.61
G12A C29A | 0.652
C11U U53C A57C | ≤ 0.5
G12A U16A U64G | ≤ 0.5
G12A G18A U19C C55U A57C G58C | 0.638
G12C A14G G25A G41C U54G A65G G68U A70C | 0.545
G12A U19C C34G C66U A69U | 0.59
C11U U35A G56C | ≤ 0.5
G12A C24U C27A | 0.575
G12A C49U C62A | 0.625
G12A U19A C31G C34U A57G | ≤ 0.5
G12A C22G C29U | 0.551
G12A A15U C33A A36U C62U | ≤ 0.5
G12A C24G A40C A43C C46U G56A G68C A69U | ≤ 0.5
C11U U32A C34U | ≤ 0.5
G12A C33A U54G A70C | 0.541
G12A C22A C24A A65U | ≤ 0.5
G12A G23C | 0.733

Variant | yeast fitness
G12A A42U C61G | 0.505
G12A A15G C22U C31A U35G C61U A65C A69G | ≤ 0.5
C11U U47C A57G A69U | 0.565
G12A G25A C27U | 0.596
G12A U19G A20G U35C A40U | ≤ 0.5
C11U U47A | 0.808
G12C A20C | 0.699
G12C A20U | 0.75
G12A C30G U59A | ≤ 0.5
G12C A14C G56C G58C | ≤ 0.5
G12C A20G C34U C49G | 0.711
G12A U19C G23A U32C A43C G48C U64C | ≤ 0.5
G12A U19G | 0.893
G12A C24U C55G A70U | 0.531
G12A C55U G63C | ≤ 0.5
G12C A21C U26C C60A C61A | ≤ 0.5
G12A U13A G67U | 0.537
G12A A15G C29G G48A C62U C66U | ≤ 0.5
G12A G67U | 0.797
G12A G67C | 0.848
G12A A20G G48A | 0.63
G12C A14G | 0.793
G12A A20C A65U | 0.57
G12A A70G | 1.02

Variant | yeast fitness
G12A A70U | 0.99
G12A C31U | 0.919
C11U U26A C34G G68C | ≤ 0.5
G12A C30U A40U C49A G56A A57U | ≤ 0.5
G12A G25A G52A | 0.583
C11U U35C A42G | ≤ 0.5
G12A A15G C27A | ≤ 0.5
G12A A21G C34U G67U | ≤ 0.5
G12A U35C G48C | ≤ 0.5
G12A A21C G23A C46G U53C | ≤ 0.5
G12A C27G G50A | ≤ 0.5
G12A C34A G52C C60A | ≤ 0.5
G12A G41A G50A | ≤ 0.5
G12A U19G U35C A40U C61A | ≤ 0.5
G12A C24G C29A | ≤ 0.5
G12A G50C | 0.757
G12A G50U | 0.842
G12C A36C | 0.518
G12A A14C U16C C31U C49G C60A | ≤ 0.5
G12A U35C | 0.83
G12A G39A G68A | 0.528
G12C A21C C60A | ≤ 0.5
G12A A15U C22A U26A C33G G38C G41C A43C U47G G67C | ≤ 0.5
